The values below come from ChEMBL document CHEMBL2321826, “Synthesis and antibacterial evaluation of rhodanine-based 5-aryloxy pyrazoles against selected methicillin resistant and quinolone-resistant Staphylococcus aureus (MRSA and QRSA)” (Eur J Med Chem, 2013).

Values after ≈ are worked out from the molar mass of the structure shown.

Common to all, as to format: functional
Test [1] has as its system Staphylococcus aureus. Put plainly: Antibacterial activity against quinolone-resistant Staphylococcus aureus CCARM 3519 assessed as bacterial growth inhibition measured during 24 hrs incubation at 37 degC by two-fold serial dilution technique. Particulars: CCARM 3519, 24 h. An outline of the steps:
(§1)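 Clinical isolates grown to mid-log phase in Mueller-Hinton broth, diluted 1000-fold, inoculated at 10⁵ CFU/mL in MHB in 96-well microtiter plates. Two-fold serial dilutions gave final concentrations of […]. Oxacillin and norfloxacin were the positive controls. Growth was read as absorbance at 650 nm. MIC is the lowest concentration giving complete growth inhibition.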

Test [2] concerns Staphylococcus aureus. Put plainly: Antibacterial activity against quinolone-resistant Staphylococcus aureus CCARM 3505 assessed as bacterial growth inhibition measured during 24 hrs incubation at 37 degC by two-fold serial dilution technique. Particulars: CCARM 3505, 24 h. In short, it runs like this: as §1
The test system of test [3] is Staphylococcus aureus. Put plainly: Antibacterial activity against methicillin-resistant Staphylococcus aureus CCARM 3506 assessed as bacterial growth inhibition measured during 24 hrs incubation at 37 degC by two-fold serial dilution technique. The following applies: CCARM 3506, 24 h. In short, it runs like this: as §1
Test [4] relates to Staphylococcus aureus. Briefly: Antibacterial activity against methicillin-resistant Staphylococcus aureus CCARM 3167 assessed as bacterial growth inhibition measured during 24 hrs incubation at 37 degC by two-fold serial dilution technique. The following applies: CCARM 3167, 24 h. In short, it runs like this:
as §1

As to `Cc1nn(-c2ccccc2)c(Oc2ccc(Cl)cc2)c1/C=C1\SC(=S)N(CC(=O)O)C1=O`, the minimal inhibitory concentration (MIC) with Staphylococcus aureus [1], with Staphylococcus aureus [2], with Staphylococcus aureus [3] and with Staphylococcus aureus [4] was 16 µg/mL (≈ 32.9 µM) in each case.
With `Cc1nn(-c2ccccc2)c(Oc2ccc3ccccc3c2)c1/C=C1\SC(=S)N([C@H](C(=O)O)C(C)C)C1=O`, the MIC (usually the lowest concentration that inhibits growth of the organism) is 8 µg/mL (≈ 14.7 µM) in the test with Staphylococcus aureus [1], 8 µg/mL (≈ 14.7 µM) in the test on Staphylococcus aureus [2], 8 µg/mL (≈ 14.7 µM) in the test with Staphylococcus aureus [3] and 4 µg/mL (≈ 7.36 µM) in the test on Staphylococcus aureus [4].
For the compound `COc1ccccc1Oc1c(/C=C2\SC(=S)N([C@H](C(=O)O)C(C)C)C2=O)c(C)nn1-c1ccccc1`, the minimal inhibitory concentration (MIC) in the test on Staphylococcus aureus [1], in the test on Staphylococcus aureus [2], in the test with Staphylococcus aureus [3] and with Staphylococcus aureus [4] was 16 µg/mL (≈ 30.6 µM) each time.
`Cc1nn(-c2ccccc2)c(Oc2c(Cl)cccc2Cl)c1/C=C1\SC(=S)N(CC(=O)O)C1=O`: the MIC with Staphylococcus aureus [1], with Staphylococcus aureus [2], with Staphylococcus aureus [3] and with Staphylococcus aureus [4] was 32 µg/mL (≈ 61.5 µM) throughout.
In the case of `Cc1nn(-c2ccccc2)c(Oc2cccc(Cl)c2)c1/C=C1\SC(=S)N([C@H](C(=O)O)C(C)C)C1=O`, the MIC in the test with Staphylococcus aureus [1] is 4 µg/mL (≈ 7.57 µM); in the test with Staphylococcus aureus [2], 8 µg/mL (≈ 15.1 µM); in the test on Staphylococcus aureus [3], 4 µg/mL (≈ 7.57 µM); with Staphylococcus aureus [4], 4 µg/mL (≈ 7.57 µM).
As for `Cc1nn(-c2ccccc2)c(Oc2ccc(Br)cc2)c1/C=C1\SC(=S)N(CC(=O)O)C1=O`, the MIC in the test with Staphylococcus aureus [1] turned out to be 8 µg/mL (≈ 15.1 µM); in the test on Staphylococcus aureus [2], 16 µg/mL (≈ 30.2 µM); in the test with Staphylococcus aureus [3], 8 µg/mL (≈ 15.1 µM); with Staphylococcus aureus [4], 8 µg/mL (≈ 15.1 µM).
Consider `Cc1nn(-c2ccccc2)c(Oc2cccc(C(F)(F)F)c2)c1/C=C1\SC(=S)N([C@H](C(=O)O)C(C)C)C1=O`, for which the MIC with Staphylococcus aureus [1] stood at 8 µg/mL (≈ 14.2 µM); in the test on Staphylococcus aureus [2], 8 µg/mL (≈ 14.2 µM); with Staphylococcus aureus [3] it was 8 µg/mL (≈ 14.2 µM); in the test with Staphylococcus aureus [4], 4 µg/mL (≈ 7.12 µM).
In the case of `Cc1nn(-c2ccccc2)c(Oc2ccc(F)cc2)c1/C=C1\SC(=S)N([C@H](C(=O)O)C(C)C)C1=O`, the MIC with Staphylococcus aureus [1], with Staphylococcus aureus [2], with Staphylococcus aureus [3] and in the test on Staphylococcus aureus [4] was 8 µg/mL (≈ 15.6 µM) each time.
In the case of `Cc1ccc(Oc2c(/C=C3\SC(=S)N(CC(=O)O)C3=O)c(C)nn2-c2ccccc2)cc1`, the MIC in the test on Staphylococcus aureus [1], in the test on Staphylococcus aureus [2], in the test with Staphylococcus aureus [3] and in the test with Staphylococcus aureus [4] was 32 µg/mL (≈ 68.7 µM) each time.
As to `COc1ccc(Oc2c(/C=C3\SC(=S)N(CC(=O)O)C3=O)c(C)nn2-c2ccccc2)cc1`, the minimal inhibitory concentration (MIC) in the test on Staphylococcus aureus [1], in the test with Staphylococcus aureus [2], with Staphylococcus aureus [3] and with Staphylococcus aureus [4] was above 64 µg/mL throughout.
For the compound `Cc1nn(-c2ccccc2)c(Oc2ccc(Cl)cc2Cl)c1/C=C1\SC(=S)N(CC(=O)O)C1=O`, the MIC amounted to 8 µg/mL (≈ 15.4 µM) in the test on Staphylococcus aureus [1], 8 µg/mL (≈ 15.4 µM) in the test on Staphylococcus aureus [2], 8 µg/mL (≈ 15.4 µM) in the test on Staphylococcus aureus [3] and 4 µg/mL (≈ 7.69 µM) with Staphylococcus aureus [4].
Take `Cc1onc(-c2ccccc2)c1C(=O)N[C@@H]1C(=O)N2[C@@H]1SC(C)(C)[C@@H]2C(=O)O` [OXACILLIN]: the MIC in the test on Staphylococcus aureus [1] is 1 µg/mL (≈ 2.49 µM); in the test on Staphylococcus aureus [2] it was 1 µg/mL (≈ 2.49 µM); in the test on Staphylococcus aureus [3], above 64 µg/mL; with Staphylococcus aureus [4] it was above 64 µg/mL.
On to `CCC(C)[C@@H](C(=O)O)N1C(=O)/C(=C/c2c(C)nn(-c3ccccc3)c2Oc2ccccc2Cl)SC1=S` (stereo partly specified), for which the MIC in the test with Staphylococcus aureus [1] is 4 µg/mL (≈ 7.38 µM); in the test on Staphylococcus aureus [2] it was 4 µg/mL (≈ 7.38 µM); in the test with Staphylococcus aureus [3], 4 µg/mL (≈ 7.38 µM); in the test with Staphylococcus aureus [4] it was 2 µg/mL (≈ 3.69 µM).
Turning to `Cc1ccc(Oc2c(/C=C3\SC(=S)N([C@H](C(=O)O)C(C)C)C3=O)c(C)nn2-c2ccccc2)c(C)c1`, the MIC in the test with Staphylococcus aureus [1] is 2 µg/mL (≈ 3.83 µM); with Staphylococcus aureus [2] it was 4 µg/mL (≈ 7.67 µM); in the test with Staphylococcus aureus [3], 4 µg/mL (≈ 7.67 µM); in the test with Staphylococcus aureus [4], 2 µg/mL (≈ 3.83 µM).
`Cc1cccc(Oc2c(/C=C3\SC(=S)N([C@H](C(=O)O)C(C)C)C3=O)c(C)nn2-c2ccccc2)c1`: the MIC with Staphylococcus aureus [1] was determined as 4 µg/mL (≈ 7.88 µM); in the test on Staphylococcus aureus [2], 4 µg/mL (≈ 7.88 µM); in the test on Staphylococcus aureus [3], 8 µg/mL (≈ 15.8 µM); in the test with Staphylococcus aureus [4], 4 µg/mL (≈ 7.88 µM).
In the case of `Cc1nn(-c2ccccc2)c(Oc2ccc3ccccc3c2)c1/C=C1\SC(=S)N(CC(=O)O)C1=O`, the MIC with Staphylococcus aureus [1], in the test on Staphylococcus aureus [2], in the test with Staphylococcus aureus [3] and in the test with Staphylococcus aureus [4] was 8 µg/mL (≈ 15.9 µM) each time.
With `CCC(C)[C@@H](C(=O)O)N1C(=O)/C(=C/c2c(C)nn(-c3ccccc3)c2Oc2ccccc2OC)SC1=S` (stereo partly specified), the MIC in the test on Staphylococcus aureus [1], in the test on Staphylococcus aureus [2], in the test with Staphylococcus aureus [3] and in the test with Staphylococcus aureus [4] was 16 µg/mL (≈ 29.8 µM) each time.
Take `CCC(C)[C@@H](C(=O)O)N1C(=O)/C(=C/c2c(C)nn(-c3ccccc3)c2Oc2ccc(C)cc2)SC1=S` (stereo partly specified): the MIC in the test with Staphylococcus aureus [1] was found to be 4 µg/mL (≈ 7.67 µM); with Staphylococcus aureus [2], 4 µg/mL (≈ 7.67 µM); in the test with Staphylococcus aureus [3] it was 4 µg/mL (≈ 7.67 µM); in the test with Staphylococcus aureus [4] it was 2 µg/mL (≈ 3.83 µM).
Consider `CCC(C)[C@@H](C(=O)O)N1C(=O)/C(=C/c2c(C)nn(-c3ccccc3)c2Oc2ccc(Br)cc2)SC1=S` (stereo partly specified), for which the MIC in the test with Staphylococcus aureus [1], in the test on Staphylococcus aureus [2], with Staphylococcus aureus [3] and with Staphylococcus aureus [4] was 2 µg/mL (≈ 3.41 µM) each time.
